Data as given in the array DNA melting data of Ke et al. (doi:10.1101/2024.01.08.574731).

Tests used:
[1] = folding enthalpy; higher = less favourable; fluorescence melt of hairpins on a sequencing array, two-state fit; details: sodium 0.088 M
Summary of the method: (§1)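 Two-state fits, bootstrapped, provided melting temperature and folding enthalpy from Cy3 fluorescence normalised to pre-quench Cy3 and to control constructs. Library hairpins with annealed Cy3 and quencher oligos were imaged on a sequenced MiSeq flow cell in 50 mM Na-HEPES pH 8.0, 25 mM NaCl, at 2.5 °C intervals up to 60 °C. Four replicates were combined with inverse-variance weighting. A 9.35 °C upward shift was applied to fitted temperatures to match UV melts.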

[2] = melting temperature; fluorescence melt of hairpins on a sequencing array, two-state fit, raised by 9.35 °C to match UV melts; details: sodium 0.088 M
Summary of the method: as §1

GATCCCCAATGGGATC ((((((....)))))) showed a folding enthalpy [1] of -34.5 kcal/mol and a Tm [2] of 59.7 °C.
In the case of GATTCGGGAAACCGAGTC ((.((((....)))).)), the folding enthalpy [1] is reported as -28 kcal/mol and the Tm [2] is reported as 46.7 °C.
GATCGCGGAAACGTGATC ((((.((....)).)))) showed a folding enthalpy [1] of -38.6 kcal/mol and a Tm [2] of 57.5 °C.
GCGGGTTGCCGC ((((....)))) gave a folding enthalpy [1] of -19.8 kcal/mol and a Tm [2] of 57.2 °C.
With GGAGGCGAAAGCCACTCC ((((((....)))..))) the folding enthalpy [1] was -12.1 kcal/mol and the Tm [2] was 42.6 °C.
Sequence GTACTCGAAAGAGGATAC ((((((....)))..))) has a folding enthalpy [1] of -13.2 kcal/mol and a Tm [2] of 28.5 °C.
CACCTGAAAAGGTG (((((....))))) showed a folding enthalpy [1] of -23.8 kcal/mol and a Tm [2] of 54.4 °C.
GAACACGAAAGTGATTTC ((((((....)))..))) showed a folding enthalpy [1] of -12.3 kcal/mol and a Tm [2] of 26.9 °C.
For GATACACGAAAGTGCATC (((.(((....))).))), the folding enthalpy [1] was -23.7 kcal/mol and the Tm [2] was 44.2 °C.
For GGGTCCTCGAAAGAGCCC (((..(((....)))))), the folding enthalpy [1] was -15.3 kcal/mol and the Tm [2] was 40 °C.
For GACACAGGAAACTATGTC ((((.((....)).)))), the folding enthalpy [1] was -24.5 kcal/mol and the Tm [2] was 29.9 °C.
GGGCTCCGAAAGGATCCC (((.(((....))).))) gave a folding enthalpy [1] of -44.4 kcal/mol and a Tm [2] of 53.5 °C.
GGTGACGAAAGTCTCACC ((((((....)))..))) showed a folding enthalpy [1] of -15.1 kcal/mol and a Tm [2] of 40.9 °C.
Sequence GCAGGCGAAAGCCCGTGC ((((((....)))..))) has a folding enthalpy [1] of -13.1 kcal/mol and a Tm [2] of 43.6 °C.
Sequence GGTTAGGGAAACCTAACC (((((((....))))))) has a folding enthalpy [1] of -46.4 kcal/mol and a Tm [2] of 58.3 °C.
GTACGCGAAAGCGCTAC ((((((....))).))) gave a folding enthalpy [1] of -13.2 kcal/mol and a Tm [2] of 42.2 °C.
Sequence GGGACGACGAAAGTCCCC (((..(((....)))))) has a folding enthalpy [1] of -15.2 kcal/mol and a Tm [2] of 49.2 °C.
In the case of GTCGCTCGAAAGAGGGAC (((.(((....))).))), the folding enthalpy [1] is reported as -44.3 kcal/mol and the Tm [2] is reported as 63.2 °C.
Sequence GCTGTACGAAAGTAAGC (((.(((....)))))) has a folding enthalpy [1] of -27.1 kcal/mol and a Tm [2] of 49.2 °C.
Sequence GATCGCCCGTGCGATC ((((((....)))))) has a folding enthalpy [1] of -33.7 kcal/mol and a Tm [2] of 64 °C.
For GTCAGGGGAAACCTTGGC (.((.((....)).)).), the folding enthalpy [1] was -17.3 kcal/mol and the Tm [2] was 32.7 °C.
GCAAGAGGAAACTCTTAC (.(((((....))))).) showed a folding enthalpy [1] of -14.6 kcal/mol and a Tm [2] of 28 °C.
GTAGCTGGAAACGGTTAC (((.(.(....).).))) showed a folding enthalpy [1] of -18.7 kcal/mol and a Tm [2] of 28.9 °C.
GTACTCGAAAGAGGTTAC ((((((....)))..))) gave a folding enthalpy [1] of -8.46 kcal/mol and a Tm [2] of 26.6 °C.
Sequence GGAGCTCCGAAAGGATCC (((..(((....)))))) has a folding enthalpy [1] of -10.9 kcal/mol and a Tm [2] of 30.5 °C.
GACAATGGAAACATTGTC (((((((....))))))) showed a folding enthalpy [1] of -47.7 kcal/mol and a Tm [2] of 57 °C.
With GATCATGAACATGATC ((((((....)))))) the folding enthalpy [1] was -41 kcal/mol and the Tm [2] was 54 °C.
Work on GCTGCAGGAAACTACAGC ((((.((....)).)))) yielded a folding enthalpy [1] of -33.9 kcal/mol and a Tm [2] of 45.6 °C.
For GGGTACCGAAAGGTGCCC (((.(((....))).))), the folding enthalpy [1] was -29.2 kcal/mol and the Tm [2] was 68.7 °C.
For GCACAGCGAAAGCTAAGC ((..(((....)))..)), the folding enthalpy [1] was -12.1 kcal/mol and the Tm [2] was 40.4 °C.
Sequence GATCGGATCCCGATC ((((((...)))))) has a folding enthalpy [1] of -38 kcal/mol and a Tm [2] of 56 °C.
In the case of GATCACTTGGGTGATC ((((((....)))))), the folding enthalpy [1] is reported as -40 kcal/mol and the Tm [2] is reported as 57.1 °C.
Work on GGTGGCGGAAACGCTACC (((.(((....))).))) yielded a folding enthalpy [1] of -39.8 kcal/mol and a Tm [2] of 59.9 °C.
In the case of GATCCTTGAAAGGATC ((((((....)))))), the folding enthalpy [1] is reported as -42.3 kcal/mol and the Tm [2] is reported as 51.9 °C.
With GATCTGTGCCAGATC ((((((...)))))) the folding enthalpy [1] was -38 kcal/mol and the Tm [2] was 51.1 °C.
GATCTTGAGGAAGATC ((((((....)))))) showed a folding enthalpy [1] of -24.9 kcal/mol and a Tm [2] of 36.8 °C.
In the case of GACGAAGCGAAAGCTGTC (((..(((....)))))), the folding enthalpy [1] is reported as -16.7 kcal/mol and the Tm [2] is reported as 45.4 °C.
Work on GATCACCTACGTGATC ((((((....)))))) yielded a folding enthalpy [1] of -43 kcal/mol and a Tm [2] of 56.6 °C.
Work on GATCTGTCTCCAGATC ((((((....)))))) yielded a folding enthalpy [1] of -45.9 kcal/mol and a Tm [2] of 48.4 °C.
In the case of GCGTCCAAACGC ((((....)))), the folding enthalpy [1] is reported as -18.8 kcal/mol and the Tm [2] is reported as 51.4 °C.
With GTAGACGAAAGTCCTAC ((((((....))).))) the folding enthalpy [1] was -19.7 kcal/mol and the Tm [2] was 36.4 °C.
In the case of GATCTATGCATAGATC ((((((....)))))), the folding enthalpy [1] is reported as -43.4 kcal/mol and the Tm [2] is reported as 49.9 °C.
GATCCCGACGGGATC ((((((...)))))) gave a folding enthalpy [1] of -28.4 kcal/mol and a Tm [2] of 68 °C.
GATTCGGGAAACTGGATC (((.(.(....).).))) showed a folding enthalpy [1] of -24.2 kcal/mol and a Tm [2] of 30.8 °C.
GATCAATGTCTTGATC ((((((....)))))) showed a folding enthalpy [1] of -27.9 kcal/mol and a Tm [2] of 43.5 °C.
For GGCTGGGGAAACCTGGCC (((..((....))..))), the folding enthalpy [1] was -30.6 kcal/mol and the Tm [2] was 51.7 °C.
With GAACAAGGAAACTTGTTC (((((((....))))))) the folding enthalpy [1] was -44.9 kcal/mol and the Tm [2] was 53 °C.
For GTAAACCGAAAGGTTAC (((.(((....)))))), the folding enthalpy [1] was -15.7 kcal/mol and the Tm [2] was 43.2 °C.
GCAGGGACGAAAGTCTGC (((..(((....)))))) gave a folding enthalpy [1] of -23 kcal/mol and a Tm [2] of 47.9 °C.
For GCGACCCATCGC ((((....)))), the folding enthalpy [1] was -19.5 kcal/mol and the Tm [2] was 52.2 °C.
With GTAAGGGGAAACCCTTGC (.(((((....))))).) the folding enthalpy [1] was -23.3 kcal/mol and the Tm [2] was 46.2 °C.
Sequence GATACCGAAAGGTACATC ((((((....)))..))) has a folding enthalpy [1] of -10.4 kcal/mol and a Tm [2] of 26.9 °C.
GATCTTCACAAGATC ((((((...)))))) showed a folding enthalpy [1] of -28.7 kcal/mol and a Tm [2] of 45.8 °C.
GATCATAAGATGATC ((((((...)))))) gave a folding enthalpy [1] of -31.1 kcal/mol and a Tm [2] of 46.6 °C.
Sequence GCCCTACGAAAGTAGGC (((.(((....)))))) has a folding enthalpy [1] of -13 kcal/mol and a Tm [2] of 56.8 °C.
In the case of GGCCACGAAAGTGCGCC ((((((....))).))), the folding enthalpy [1] is reported as -32.8 kcal/mol and the Tm [2] is reported as 63.6 °C.
Sequence GATCCAACATTGGATC ((((((....)))))) has a folding enthalpy [1] of -43.3 kcal/mol and a Tm [2] of 50 °C.
With CGATCCGGAAACGGTTCG (((.(((....))).))) the folding enthalpy [1] was -32 kcal/mol and the Tm [2] was 49.8 °C.
Work on CGTTGGAAACAACG (((((....))))) yielded a folding enthalpy [1] of -30.3 kcal/mol and a Tm [2] of 52.9 °C.
For GCAACGGGAAACCATCGC ((.(.((....)).).)), the folding enthalpy [1] was -12.5 kcal/mol and the Tm [2] was 27 °C.
For GCCGAGTCGAAAGACGGC (((..(((....)))))), the folding enthalpy [1] was -21.2 kcal/mol and the Tm [2] was 56.6 °C.
For GGACCAGGAAACCGGTCC (((((.(....).))))), the folding enthalpy [1] was -35.3 kcal/mol and the Tm [2] was 54.6 °C.
In the case of GCCATCGGAAACGGTGGC ((((.((....)).)))), the folding enthalpy [1] is reported as -46.7 kcal/mol and the Tm [2] is reported as 59.3 °C.
GTCCTGGGAAACTGGGAC ((((..(....)..)))) gave a folding enthalpy [1] of -26.5 kcal/mol and a Tm [2] of 44.8 °C.
Work on GGTTCCGAAAGGAGACC ((((((....))).))) yielded a folding enthalpy [1] of -23.8 kcal/mol and a Tm [2] of 47.6 °C.
In the case of GTGGGAGAAATCCCAC ((((((....)))))), the folding enthalpy [1] is reported as -28.3 kcal/mol and the Tm [2] is reported as 58.8 °C.
GATCCAGCCATGGATC ((((((....)))))) gave a folding enthalpy [1] of -38.8 kcal/mol and a Tm [2] of 58.7 °C.
With GGCAAGGGAAACCCTGCC ((((.((....)).)))) the folding enthalpy [1] was -38.6 kcal/mol and the Tm [2] was 53.2 °C.
Work on GTACGCGAAAGCGGTTAC ((((((....)))..))) yielded a folding enthalpy [1] of -8.32 kcal/mol and a Tm [2] of 32.7 °C.
Sequence GGCAATTCGAAAGAAGCC (((..(((....)))))) has a folding enthalpy [1] of -24.7 kcal/mol and a Tm [2] of 37.8 °C.
